Assay results reported in ChEMBL document CHEMBL1157208, “Synthesis and CNS depressant activity of some novel 3-[5-substituted 1,3,4-thiadiazole-2-yl]-2-styryl quinazoline-4(3H)-ones” (Eur J Med Chem, 2008).
Calls of active or inactive are those of the source. No cut-off for these calls is given here.

Legend:
Mus musculus [1] = test: Anticonvulsant activity in mouse assessed as inhibition of maximal electroshock-induced seizures at 300 mg/kg, ip after 0.5 hrs; format: functional, organism-based; design: dose 300 mg/kg
In short: (§1)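 Male albino mice (CF-1 or Swiss, 18–25 g) received compound suspended in polyethylene glycol 400, i.p., 0.01 ml/g, at 30, 100 and 300 mg/kg. Maximal electroshock and subcutaneous pentylenetetrazole seizure tests were run at 0.5 and 4 h by a previously reported procedure.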

Mus musculus [2] = test: Sedative-hypnotic effect in mouse assessed as decrease locomotor activity score at 100 mg/kg, ip after 1 hr by actophotometer; format: functional; details: route intraperitoneal
In short: (§2)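 Locomotor activity in mice was read as a digital photocell score on an actophotometer. Baseline was taken 24 h before treatment, then at 30 min and 1 h after 100 mg/kg i.p. Controls received PEG 400. Percent decrease was calculated from the 1 h values. Results are mean ± SEM of six mice, compared with Student's t test.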

Mus musculus [3] = test: Sedative-hypnotic effect in mouse assessed as inhibition of locomotor activity at 100 mg/kg, ip by actophotometer; format: functional; details: route intraperitoneal; in short: as §2
Mus musculus [4] = test: Sedative-hypnotic effect in mouse assessed as decrease locomotor activity score at 100 mg/kg, ip after 0.5 hrs by actophotometer; format: functional; details: route intraperitoneal; in short: as §2
Mus musculus [5] = test: Anticonvulsant activity in mouse assessed as inhibition of pentylenetetrazole-induced seizure at 300 mg/kg, ip after 0.5 hrs; format: functional, organism-based; design: dose 300 mg/kg; in short: as §1
Mus musculus [6] = test: Anticonvulsant activity in mouse assessed as inhibition of maximal electroshock-induced seizures at 300 mg/kg, ip after 4 hrs; format: functional, organism-based; design: dose 300 mg/kg; in short: as §1
Mus musculus [7] = test: Neurotoxicity in ip dosed mouse after 0.5 hrs by rotarod test; format: toxicity, organism-based; details: in vivo
In short: (§3)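 Mice dosed i.p. at 30, 100 and 300 mg/kg in PEG 400 were examined 0.5 and 4 h later on a rotorod. Animals were pre-trained on a 3.2 cm rod turning at 6 rpm. Neurotoxicity meant failing to keep equilibrium for at least 1 min in each of three trials. The value is the minimum dose affecting half or more of the animals.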

Mus musculus [8] = test: Neurotoxicity in mouse at 300 mg/kg, ip after 4 hrs by rotarod test; format: toxicity, organism-based; design: dose 300 mg/kg, route intraperitoneal; details: in vivo; in short: as §3
Mus musculus [9] = test: Anticonvulsant activity in mouse assessed as inhibition of pentylenetetrazole-induced seizure at 300 mg/kg, ip after 4 hrs; format: functional, organism-based; design: dose 300 mg/kg; in short: as §1
Mus musculus [10] = test: Anticonvulsant activity in ip dosed mouse assessed as inhibition of maximal electroshock-induced seizures after 0.5 hrs; format: functional; in short: as §1
Mus musculus [11] = test: Neurotoxicity in ip dosed mouse after 4 hrs by rotarod test; format: toxicity, organism-based; details: in vivo; in short: as §3
Mus musculus [12] = test: Anticonvulsant activity in ip dosed mouse assessed as inhibition of maximal electroshock-induced seizures after 4 hrs; format: functional; in short: as §1
Mus musculus [13] = test: Anticonvulsant activity in ip dosed mouse assessed as inhibition of pentylenetetrazole-induced seizure after 4 hrs; format: functional; in short: as §1
Mus musculus [14] = test: Anticonvulsant activity in ip dosed mouse assessed as inhibition of pentylenetetrazole-induced seizure after 0.5 hrs; format: functional; in short: as §1
Rattus norvegicus = test: Antidepressant activity in Wistar rat assessed as increase in immobility time at 30 mg/kg, ip after 30 mins by forced-swimming test; format: functional; details: route intraperitoneal
Mus musculus [15] = test: Neurotoxicity in mouse at 300 mg/kg, ip after 0.5 hrs by rotarod test; format: toxicity, organism-based; design: dose 300 mg/kg, route intraperitoneal; details: in vivo; in short: as §3
Mus musculus [16] = test: Neurotoxicity in mouse assessed as loss of righting reflux at 100 mg/kg, ip after 0.5 hrs; format: toxicity, organism-based; design: dose 100 mg/kg, route intraperitoneal; details: in vivo
Mus musculus [17] = test: Sedative-hypnotic effect in mouse assessed as decrease locomotor activity score at 25 mg/kg, po after 1 hr by actophotometer; format: functional
Mus musculus [18] = test: Sedative-hypnotic effect in mouse assessed as decrease locomotor activity score at 25 mg/kg, po after 0.5 hrs by actophotometer; format: functional
Mus musculus [19] = test: Sedative-hypnotic effect in mouse assessed as inhibition of locomotor activity at 25 mg/kg, po by actophotometer; format: functional
Mus musculus [20] = test: Toxicity in mouse at 300 mg/kg, ip; format: organism-based; design: dose 300 mg/kg, route intraperitoneal; details: in vivo
Mus musculus [21] = test: Neurotoxicity in mouse at 100 mg/kg, ip after 0.25 hrs by rotarod test; format: toxicity, organism-based; design: dose 100 mg/kg, route intraperitoneal; details: in vivo
Mus musculus [22] = test: Neurotoxicity in mouse at 100 mg/kg, ip after 1 hr by rotarod test; format: toxicity, organism-based; design: dose 100 mg/kg, route intraperitoneal; details: in vivo

Row | Compound | Activity (Mus musculus [1]) | Activity (Mus musculus [2]) | inhibition in vivo at 100 mg/kg (Mus musculus [3]) | Activity (Mus musculus [4]) | Activity (Mus musculus [5]) | Activity (Mus musculus [6]) | Activity (Mus musculus [8]) | Activity (Mus musculus [9]) | Activity (Mus musculus [12]) | Activity (Mus musculus [15]) | also measured
1 | COc1ccc(/C=C/c2nc3ccccc3c(=O)n2-c2nnc(-c3ccc(OC)cc3)s2)cc1 | inactive | 180.3 | 59% | 308.13 | inactive | inactive | Not Active | inactive |  |  | Activity (Mus musculus [7]): 300 mg/kg
2 | NC(=O)N1c2ccccc2C=Cc2ccccc21 [CARBAMAZEPINE] |  |  |  |  |  |  |  |  | 100 mg/kg |  | Activity (Mus musculus [10]): 30 mg/kg; Activity (Mus musculus [11]): 300 mg/kg; Activity (Mus musculus [13]): 300 mg/kg; Activity (Mus musculus [7]): 100 mg/kg; Activity (Mus musculus [14]): 100 mg/kg; Activity (Rattus norvegicus): 240.3 s
3 | Cc1ccc(/C=C/c2nc3ccccc3c(=O)n2-c2nnc(/C=C/c3ccccc3)s2)cc1 | inactive | 123.32 | 67% | 310.32 | inactive | inactive | Not Active | inactive |  | Not Active | 
4 | Cc1ccc(/C=C/c2nc3ccccc3c(=O)n2-c2nnc(-c3ccccc3)s2)cc1 | inactive | 185.15 | 55% | 353.52 | inactive | inactive | Not Active | inactive |  | Not Active | 
5 | Cc1ccc(/C=C/c2nc3ccccc3c(=O)n2-c2nnc(-c3cccc(Cl)c3)s2)cc1 | inactive | 128.94 | 65% | 298.67 |  | inactive | Not Active |  |  | Not Active | Activity (Mus musculus [13]): 300 mg/kg; Activity (Mus musculus [14]): 300 mg/kg
6 | Cc1ccc(-c2nnc(-n3c(/C=C/c4ccccc4)nc4ccccc4c3=O)s2)cc1 | inactive | 467 |  | 531 | inactive | inactive | Not Active | inactive |  | Not Active | 
7 | O=c1c2ccccc2nc(/C=C/c2ccccc2)n1-c1nnc(-c2ccc(Cl)cc2)s1 |  | 132.04 | 68% | 250.62 |  |  | Not Active |  | 100 mg/kg | Not Active | Activity (Mus musculus [10]): 100 mg/kg; Activity (Mus musculus [13]): 300 mg/kg; Activity (Mus musculus [14]): 300 mg/kg
8 | COc1ccc(/C=C/c2nc3ccccc3c(=O)n2-c2nnc(-c3ccccc3)s2)cc1 | inactive | 210.24 | 55% | 419.24 | inactive | inactive | Not Active | inactive |  |  | Activity (Mus musculus [16]): Toxic
9 | O=C1NC(=O)C(c2ccccc2)(c2ccccc2)N1 [PHENYTOIN] |  |  |  |  | inactive |  |  | inactive | 30 mg/kg |  | Activity (Mus musculus [10]): 30 mg/kg; Activity (Mus musculus [17]): 164.1; Activity (Mus musculus [11]): 100 mg/kg; Activity (Mus musculus [18]): 251.02; Activity (Mus musculus [7]): 100 mg/kg; inhibition in vivo at 25 mg/kg (Mus musculus [19]): 70%
10 | COc1ccc(/C=C/c2nc3ccccc3c(=O)n2-c2nnc(-c3ccc(Cl)cc3)s2)cc1 | inactive | 155.31 | 62% | 306.98 |  |  | Not Active |  | 300 mg/kg | Not Active | Activity (Mus musculus [13]): 300 mg/kg
11 | Cc1ccc(/C=C/c2nc3ccccc3c(=O)n2-c2nnc(-c3ccc(Cl)cc3)s2)cc1 | inactive | 153.08 | 64% | 373.56 | inactive |  | Not Active | inactive | 300 mg/kg | Not Active | 
12 | COc1ccc(/C=C/c2nc3ccccc3c(=O)n2-c2nnc(-c3ccc(C)cc3)s2)cc1 | inactive | 142.19 | 64% | 315.46 |  | inactive | Not Active | inactive |  | Not Active | Activity (Mus musculus [14]): 300 mg/kg
13 | COc1ccc(-c2nnc(-n3c(/C=C/c4ccccc4)nc4ccccc4c3=O)s2)cc1 | inactive | 266.36 | 36% | 381.82 | inactive | inactive | Not Active | inactive |  | Not Active | 
14 | O=c1c2ccccc2nc(/C=C/c2ccccc2)n1-c1nnc(-c2ccccc2)s1 |  | 249.45 | 55% | 472.31 | inactive | inactive | Not Active |  |  | Not Active | Activity (Mus musculus [20]): Toxic; Activity (Mus musculus [10]): 30 mg/kg
15 | O=c1c2ccccc2nc(/C=C/c2ccccc2)n1-c1nnc(/C=C/c2ccccc2)s1 | inactive | 489.92 |  | 372.87 | inactive | inactive | Not Active | inactive |  |  | Activity (Mus musculus [7]): 300 mg/kg
16 | Cc1ccc(/C=C/c2nc3ccccc3c(=O)n2-c2nnc(-c3ccc(C)cc3)s2)cc1 | inactive | 92.2 | 71% | 291.39 | inactive | inactive | Not Active | inactive |  | Not Active | 
17 | CCCC(CCC)C(=O)[O-].[Na+] [VALPROATE SODIUM] | inactive |  |  |  |  | inactive | Not Active | inactive |  | Not Active | Activity (Mus musculus [14]): 300 mg/kg
18 | COc1ccc(-c2nnc(-n3c(/C=C/c4ccc(C)cc4)nc4ccccc4c3=O)s2)cc1 | inactive | 137.19 | 65% | 272.19 | inactive | inactive | Not Active | inactive |  | Not Active | 
19 | COc1ccc(/C=C/c2nc3ccccc3c(=O)n2-c2nnc(-c3cccc(Cl)c3)s2)cc1 | inactive | 110.45 | 66% | 292.39 | inactive |  | Not Active | inactive | 300 mg/kg | Not Active | 
20 | COc1ccc(/C=C/c2nc3ccccc3c(=O)n2-c2nnc(/C=C/c3ccccc3)s2)cc1 | inactive | 228.32 | 51% | 362.37 | inactive | inactive | Not Active | inactive |  | Not Active | 
21 | O=c1c2ccccc2nc(/C=C/c2ccccc2)n1-c1nnc(-c2cccc(Cl)c2)s1 | inactive | 165.52 | 63% | 319.57 | inactive |  | Not Active | inactive | 100 mg/kg |  | Activity (Mus musculus [21]): Toxic; Activity (Mus musculus [7]): 300 mg/kg; Activity (Mus musculus [22]): Toxic
22 | CCC1(C)CC(=O)NC1=O (centres undefined) [ETHOSUXIMIDE] | inactive |  |  |  |  | inactive | Not Active | inactive |  | Not Active | Activity (Mus musculus [14]): 300 mg/kg
